For experiment [1], the target named is T1, C-X-C chemokine receptor type 3 (Homo sapiens) (UniProt P49682).
T1 sequence (whole entry): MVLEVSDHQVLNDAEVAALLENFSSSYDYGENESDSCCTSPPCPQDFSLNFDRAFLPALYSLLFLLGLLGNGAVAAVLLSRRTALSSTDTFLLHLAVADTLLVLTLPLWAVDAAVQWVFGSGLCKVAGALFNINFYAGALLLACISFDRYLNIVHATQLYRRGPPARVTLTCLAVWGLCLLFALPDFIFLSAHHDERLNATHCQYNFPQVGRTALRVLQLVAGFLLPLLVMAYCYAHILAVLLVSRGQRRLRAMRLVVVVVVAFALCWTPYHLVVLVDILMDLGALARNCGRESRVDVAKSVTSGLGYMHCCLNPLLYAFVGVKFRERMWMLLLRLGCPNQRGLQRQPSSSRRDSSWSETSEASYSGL
Description: Agonist activity at CXCR3 expressed in HEK293 cells by [35S]GTPgamma binding assay relative to CXCL11. Format: functional, cell-based. Summed up: (§1)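 Membranes (5 μg/well) from HEK293 cells stably expressing CXCR3, incubated with CXCL11 or ligands. Buffer 50 mM HEPES, 10 mM MgCl2, 100 mM NaCl, pH 7.2, with 3 μM GDP and 300 pM [35S]GTPγS, 1 h at room temperature. Filtered on GF/B, incorporated label counted. Response normalized to CXCL11 (α = 1) to give relative efficacy; mean ± SEM of ≥3 independent experiments.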

Experiment [2] has as its target T2, C-X-C chemokine receptor type 3 (Homo sapiens, UniProt P49682).
T2 sequence (P49682 whole entry): T1 sequence (whole entry)
Description: Displacement of [125I]CXCL10 from CXCR3 expressed in HEK293 cells. It is filed as cell-based. Put shortly:
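Competition binding against [125I]CXCL10 using membranes from HEK293 cells stably expressing CXCR3. Affinities reported as pKi; mean ± SEM of at least three independent experiments.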
(In a radioligand displacement assay an active substance lowers the binding of a labelled ligand.)

In experiment [3] the target is T2, C-X-C chemokine receptor type 3. The experiment in a line: Agonist activity at CXCR3 expressed in HEK293 cells by [35S]GTPgamma binding assay. It is filed as functional, cell-based. Summed up: as §1
Experiment [4] deals with T1, C-X-C chemokine receptor type 3 (Homo sapiens). The experiment in a line: Agonist activity at CXCR3 expressed in HEK293 cells by CRE-luciferase reporter gene assay. Format: functional, cell-based. Put shortly: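 HEK293 cells stably expressing CXCR3, transfected with a CRE-luciferase reporter plasmid. Medium swapped for serum-free medium with 0.05% BSA plus ligands for 5 h. Then replaced by luciferin substrate solution (Tris-phosphate pH 7.8, glycerol, Triton X-100, DTT, MgCl2, 825 μM ATP, beetle luciferin) and luminescence read.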
On the technique in general: Reporter assays use an easily measured gene product as a stand-in for the process of interest.

The target is the same in experiment [5]. The experiment in a line: Agonist activity at CXCR3 expressed in HEK293 cells in presence of CXCR3 antagonist (R)-N-(1-(3-(4-ethoxyphenyl)-4-oxo-3,4-dihydropyrido[2,3-d]pyrimidin-2-yl)ethyl)-2-(4-fluoro-3-(trifluoromethyl)phenyl)-N-(pyridin-3-ylmethyl)acetamide by [35S]GTPgamma binding assay. It is filed as functional, cell-based. Summed up: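 [35S]GTPγS incorporation on membranes (5 μg/well) of HEK293 cells stably expressing CXCR3. Buffer 50 mM HEPES, 10 mM MgCl2, 100 mM NaCl, pH 7.2, 3 μM GDP, 300 pM [35S]GTPγS, 1 h at room temperature. In antagonist mode, antagonist added 30 min before [35S]GTPγS. Read by filtration and counting.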

Calls of active or inactive are those of the source. No cut-off for these calls is given here.

For the compound `CC1(C)[C@H]2CC=C(C[N+](C)(C)Cc3ccc(Cl)cc3)[C@@H]1C2`, in experiment [1], the Ratio worked out at 0.02.
By Ki is commonly meant the equilibrium dissociation constant of an inhibitor or competing ligand from its target. Low readings indicate a stronger hold on the target, high ones a looser hold on the target. In general, EC50 refers to the concentration that produces a half-maximal response. On to `CC1(C)[C@H]2CC=C(C[N+](C)(C)Cc3ccc(-c4c(Cl)cccc4Cl)cc3)[C@@H]1C2`, for which the Ratio in experiment [1] came to 0.42. In experiment [2], this compound gave a Ki of 398 nM. Besides, a half-maximal effect in experiment [3] (EC50) was put at 2000 nM.
Take `CC1(C)[C@H]2CC=C(C[N+](C)(C)Cc3ccc(-c4cccc(Br)c4)cc3)[C@@H]1C2`: in experiment [1], the Ratio was found to be 0.08. The compound further showed an inhibitory constant (Ki) in experiment [2] of 200 nM.
`CC1(C)[C@H]2CC[C@@H](C[N+](C)(C)Cc3ccc(-c4cccc(Cl)c4)cc3)[C@@H]1C2`: the Ratio in experiment [1] was 0.07. The Ki in experiment [2] is 501 nM.
Take `CC1(C)[C@H]2CC[C@@H](C[N+](C)(C)Cc3ccc(-c4ccccc4I)cc3)[C@@H]1C2`: the Ratio in experiment [1] was 0.83. This compound showed a Ki in experiment [2] of 100 nM. The 50% effective concentration (EC50) in experiment [3] is 1260 nM.
Consider `CC1(C)[C@@H]2CC=C(C[N+](C)(C)Cc3ccc(-c4cccc(Cl)c4)cc3)[C@H]1C2`, for which the Ratio in experiment [1] stood at 0.05. For the same compound, the Ki in experiment [2] is 316 nM.
Take `NCCCC[C@H](NC(=O)[C@@H]1Cc2ccccc2CN1C(=O)CCC(=O)c1ccccc1)C(=O)NCC(c1ccccc1)c1ccccc1`: in experiment [1], the Ratio is 0.96. Moreover, in experiment [2], affinity was put at a Ki of 39.8 nM.
As to `CC1(C)[C@H]2CC(C[N+](C)(C)Cc3ccc(-c4ccccc4I)cc3)=C[C@@H]1C2`, in experiment [1], the Ratio is 1.05. This compound also had a Ki in experiment [2] of 200 nM. Moreover, in experiment [3], the response was half-maximal at 1580 nM (EC50).
For `CC1(C)[C@H]2CC=C(C[N+](C)(C)Cc3ccc(-c4ccccc4Br)cc3)[C@@H]1C2`, in that order: 0.95, 63.1 nM and 794 nM.
As for `CC1(C)[C@H]2CC=C(C[N+](C)(C)Cc3ccc(-c4cc(Cl)ccc4Cl)cc3)[C@@H]1C2`, the outcome in experiment [4] was Active. For the same compound, in experiment [1], the Ratio was 0.64. In experiment [2], this compound showed a Ki of 251 nM. In experiment [3], this compound had an EC50 of 5010 nM.
With `CC1(C)[C@H]2CC=C(C[N+](C)(C)Cc3ccc(-c4ccccc4)cc3)[C@@H]1C2`, the Ratio in experiment [1] worked out at 0.11. In experiment [2], the affinity, expressed as Ki, was 631 nM.
In the case of `CC1(C)[C@H]2CC=C(C[N+](C)(C)Cc3ccc(-c4ccccc4I)cc3)[C@@H]1C2`, the outcome in experiment [4] was Active. Moreover, the result in experiment [5] was inactive. Moreover, in experiment [1], the Ratio worked out at 0.99. The compound also showed a Ki in experiment [2] of 63.1 nM. In experiment [3], this compound had an EC50 of 1000 nM.
As for `CC1(C)[C@H]2CC=C(C[N+](C)(C)Cc3ccccc3)[C@@H]1C2`, in experiment [1], the Ratio stood at 0.04. In addition, the Ki in experiment [2] is 2510 nM.
For `CC1(C)[C@H]2CC=C(C[N+](C)(C)Cc3ccc(-c4cccc(Cl)c4)cc3)[C@@H]1C2`, the outcome in experiment [4] was inactive. The Ratio in experiment [1] was determined as 0.05. Also, the affinity in experiment [2] corresponds to a Ki of 251 nM.
With `Cc1cccc(C)c1-c1ccc(C[N+](C)(C)CC2=CC[C@H]3C[C@@H]2C3(C)C)cc1`, the Ratio in experiment [1] amounted to 0.19. For the same compound, the affinity in experiment [2], expressed as Ki, was 1000 nM. This compound also had an EC50 in experiment [3] of 7940 nM.
For `CC1(C)[C@H]2CC=C(C[N+](C)(C)Cc3ccc(-c4ccccc4)c(Cl)c3)[C@@H]1C2`, the Ratio in experiment [1] came to 0.06. Besides, in experiment [2], the Ki is 631 nM.
Consider `CC1(C)[C@H]2CC=C(C[N+](C)(C)Cc3ccc(-c4cccc(Cl)c4)c(Cl)c3)[C@@H]1C2`, for which, in experiment [1], the Ratio was found to be 0.03. This compound also gave an inhibition constant (Ki) in experiment [2] of 501 nM.
For `CC1(C)[C@H]2CC=C(C[N+](C)(C)Cc3ccc(-c4ccccc4O)cc3)[C@@H]1C2` the same measures were 0.07 and 2000 nM.
Regarding `CC1(C)[C@H]2CC=C(C[N+](C)(C)Cc3ccc(-c4cccc(Cl)c4Cl)cc3)[C@@H]1C2`, the Ratio in experiment [1] amounted to 0.31. The compound further gave a Ki in experiment [2] of 398 nM. Moreover, the EC50 in experiment [3] is 631 nM.
`COc1ccccc1-c1ccc(C[N+](C)(C)CC2=CC[C@H]3C[C@@H]2C3(C)C)cc1`: the Ratio in experiment [1] was determined as 0.36. The Ki in experiment [2] was 158 nM. This compound had an EC50 in experiment [3] of 12600 nM.
Take `CC1(C)[C@H]2CC=C(C[N+](C)(C)Cc3ccc(-c4ccccc4Cl)c(Cl)c3)[C@@H]1C2`: in experiment [1], the Ratio was 0.3. Besides, affinity in experiment [2] was put at a Ki of 200 nM. Also, the EC50 in experiment [3] was 794 nM.
Consider `CC1(C)[C@H]2CC=C(C[N+](C)(C)Cc3ccc4c(c3)Cc3ccccc3-4)[C@@H]1C2`, for which, in experiment [1], the Ratio is 0.03. This compound had an inhibition constant (Ki) in experiment [2] of 398 nM.
For the compound `CC1(C)[C@@H]2CC=C(C[N+](C)(C)Cc3ccc(-c4ccccc4I)cc3)[C@H]1C2`, the Ratio in experiment [1] came to 0.98. For the same compound, the affinity in experiment [2] corresponds to a Ki of 50.1 nM. The compound further gave an EC50 in experiment [3] of 631 nM.
As to `CC1(C)[C@H]2CC(C[N+](C)(C)Cc3ccc(-c4cccc(Cl)c4)cc3)=C[C@@H]1C2`, the Ratio in experiment [1] was determined as 0.07. The compound also had a Ki in experiment [2] of 501 nM.
In the case of `Cc1ccccc1-c1ccc(C[N+](C)(C)CC2=CC[C@H]3C[C@@H]2C3(C)C)cc1`, the Ratio in experiment [1] was determined as 0.2. This compound gave a Ki in experiment [2] of 158 nM. In addition, the EC50 in experiment [3] is 1260 nM.
On to `CCOc1ccc(-n2c([C@@H](C)N(Cc3cccnc3)C(=O)Cc3ccc(F)c(C(F)(F)F)c3)nc3ncccc3c2=O)cc1`, for which, in experiment [1], the Ratio came out at 0. In addition, in experiment [2], the affinity, expressed as Ki, was 10 nM.
For the compound `CC1(C)[C@H]2CC=C(C[N+](C)(C)Cc3ccc(-c4ccccc4F)cc3)[C@@H]1C2`, the Ratio in experiment [1] came to 0.2. This compound gave a Ki in experiment [2] of 501 nM. The same compound showed an EC50 in experiment [3] of 1260 nM.
Regarding `CC1(C)[C@H]2CC=C(C[N+](C)(C)Cc3ccc(-c4ccccc4Cl)cc3)[C@@H]1C2`, in experiment [5], the outcome was inactive. In addition, the Ratio in experiment [1] stood at 0.73. Besides, in experiment [2], the inhibition constant Ki was 100 nM. Also, it took 1580 nM to reach a half-maximal effect in experiment [3] (EC50).
